From ChEMBL document CHEMBL1949606, “Carbonic anhydrase VII is S-glutathionylated without loss of catalytic activity and affinity for sulfonamide inhibitors” (Bioorg Med Chem Lett, 2012)
Each block holds one molecule with its values, some of them ahead of it.

Experiments:
Homo sapiens [1] = species on record: Homo sapiens; assay: Activity of human recombinant carbonic anhydrase 7 C183S/C217S mutant
Homo sapiens [2] = species on record: Homo sapiens; assay: Ratio of Kcat to Km for human recombinant carbonic anhydrase 7 C183S/C217S mutant
[3] = Inhibition of human recombinant carbonic anhydrase 7 C183S/C217S mutant using carbon-dioxide as substrate preincubated for 10 mins prior to substrate addition by […]
In short: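 Stopped-flow CO2 hydration by Khalifah's method: 0.2 mM phenol red read at 557 nm, 10 mM HEPES pH 7.5, 0.1 M Na2SO4, CO2 1.7–17 mM, initial rates over 10–100 s. Enzyme preincubated 10 min at room temperature with at least 7 inhibitor concentrations, from 10 mM DMSO-water stock diluted down to 1 nM. Triplicates; Ki by non-linear least-squares fitting.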

[4] = Inhibition of human recombinant carbonic anhydrase 7 C183S/C217S mutant hydrolysis activity using 4-nitrophenyl acetate as substrate preincubated for 10 mins prior to substrate addition by […]
In short: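 Esterase assay with 4-nitrophenyl acetate dissolved in acetonitrile (final MeCN 5%). Buffer: 10 mM HEPES/10 mM Tris pH 7.4 with 0.1 M Na2SO4; enzyme 0.10–5.0 µM. […] Spontaneous hydrolysis subtracted.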

[5] = Inhibition of human recombinant carbonic anhydrase 7 C183S/C217S mutant phosphatase activity using 4-nitrophenyl phosphate as substrate preincubated for 10 mins prior to substrate addition by […]
In short: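 Phosphatase assay with 4-nitrophenyl phosphate at 0.08–5 mM, 25 °C, 4-nitrophenol release read at 405 nm. Buffer: 10 mM HEPES/10 mM Tris pH 7.4 with 0.1 M Na2SO4. Spontaneous hydrolysis subtracted.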

[6] = substrate: CC(=O)Oc1ccc([N+](=O)[O-])cc1; assay: (§1) Activity of human recombinant carbonic anhydrase 7
[7] = substrate: O=[N+]([O-])c1ccc(OP(=O)(O)O)cc1; assay: as §1
[8] = substrate: CC(=O)Oc1ccc([N+](=O)[O-])cc1; assay: (§2) Activity of S-glutathionylated form of human recombinant carbonic anhydrase 7
[9] = substrate: O=[N+]([O-])c1ccc(OP(=O)(O)O)cc1; assay: as §2
[10] = substrate: O=[N+]([O-])c1ccc(OP(=O)(O)O)cc1; assay: Ratio of Kcat to Km for human recombinant carbonic anhydrase 7
[11] = substrate: O=[N+]([O-])c1ccc(OP(=O)(O)O)cc1; assay: Ratio of Kcat to Km for S-glutathionylated form of human recombinant carbonic anhydrase 7
[12] = substrate: CC(=O)Oc1ccc([N+](=O)[O-])cc1; assay: (§3) Activity of human recombinant carbonic anhydrase 3
[13] = substrate: O=[N+]([O-])c1ccc(OP(=O)(O)O)cc1; assay: as §3
[14] = substrate: CC(=O)Oc1ccc([N+](=O)[O-])cc1; assay: (§4) Ratio of Kcat to Km for human recombinant carbonic anhydrase 3
[15] = substrate: O=[N+]([O-])c1ccc(OP(=O)(O)O)cc1; assay: as §4

Km (Homo sapiens [1]): 2210 µM
kcat/Km (Homo sapiens [2]): 3.03 ×10⁴ /M/s
Molecule: O=[N+]([O-])c1ccc(OP(=O)(O)O)cc1

Ki [3]: 3 nM
IC50 [4]: 170 nM
IC50 [5]: 2910 nM
Molecule: CC(=O)Nc1nnc(S(N)(=O)=O)s1 [ACETAZOLAMIDE]

Km (Homo sapiens [1]): 1060 µM
Molecule: CC(=O)Oc1ccc([N+](=O)[O-])cc1

B1: Carbonic anhydrase 7 (Homo sapiens), P43166 (protein)
chain: MTGHHGWGYGQDDGPSHWHKLYPIAQGDRQSPINIISSQAVYSPSLQPLELSYEACMSLSITNNGHSVQVDFNDSDDRTVVTGGPLEGPYRLKQFHFHWGKKHDVGSEHTVDGKSFPSELHLVHWNAKKYSTFGEAASAPDGLAVVGVFLETGDEHPSMNRLTDALYMVRFKGTKAQFSCFNPKCLLPASRHYWTYPGSLTTPPLSESVTWIVLREPICISERQMGKFRSLLFTSEDDERIHMVNNFRPPQPLKGRVVKASFRA
Km [6]: 750 µM
Km [7]: 1430 µM
Km [8]: 500 µM
Km [9]: 970 µM
kcat/Km [10]: 2.89 ×10⁴ /M/s
kcat/Km [11]: 3.04 ×10⁴ /M/s

B2: Carbonic anhydrase 3 (Homo sapiens), P07451 (protein)
chain: MAKEWGYASHNGPDHWHELFPNAKGENQSPVELHTKDIRHDPSLQPWSVSYDGGSAKTILNNGKTCRVVFDDTYDRSMLRGGPLPGPYRLRQFHLHWGSSDDHGSEHTVDGVKYAAELHLVHWNPKYNTFKEALKQRDGIAVIGIFLKIGHENGEFQIFLDALDKIKTKGKEAPFTKFDPSCLFPACRDYWTYQGSFTTPPCEECIVWLLLKEPMTVSSDQMAKLRSLLSSAENEPPVPLVSNWRPPQPINNRVVRASFK
Km [12]: 1230 µM
Km [13]: 1340 µM
kcat/Km [14]: 139 M⁻¹ s⁻¹
kcat/Km [15]: 45.3 M⁻¹ s⁻¹
